Screening data deposited in PubChem by several laboratories.
MT1-MMP txn act – MT1-MMP promoter transcription activation; activation factor at 10 µM; AID 750; HT1080 MT1-MMP promoter luciferase reporter, luminescence, overnight; hits give high values; 86,000 compounds, 0.16% hits;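 active = activation factor of at least 2 for MT1-MMP transcription at 10 µM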
Ec RNAP inh – inhibitors of Escherichia coli RNA polymerase; P0A8V2; E. coli RNA polymerase, fluorescence transcription assay; inhibition, %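 (tested at 10 µM)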; 62,000 compounds, 0.2% hits; AID 559; in the data active = inhibition above about 20%;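 also: 0% = enzyme without compound and 100% = no enzyme blank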
RORA act – activators of human nuclear receptor RORA | P35398 | CHO-K1 Gal4-RORA LBD luciferase reporter, luminescence; percent increase over mock-subtracted basal signal | activation, % at 10 µM | 65,000 compounds, 1.5% hits | AID 560;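 active = activation above the mean of all tested compounds plus 3 SD, cut at about 49% in these data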;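 also: 0% = DMSO-treated RORA cells and 100% = added signal equal to DMSO minus mock-transfected cells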
TNAP act DEA – human TNAP activation, intermediate phosphate acceptor; P05186; purified TNAP, CDP-star luminescence, 100 mM DEA, 30 min; hits give high values; scale: 0 levamisole-inhibited, 1 vehicle-only enzyme; activation factor at 20 µM; 64,000 tested, under 10 active; AID 813;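 active = activation factor of at least 2 at 20 µM, relative to controls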
Target sequence (P05186 whole entry, looked up): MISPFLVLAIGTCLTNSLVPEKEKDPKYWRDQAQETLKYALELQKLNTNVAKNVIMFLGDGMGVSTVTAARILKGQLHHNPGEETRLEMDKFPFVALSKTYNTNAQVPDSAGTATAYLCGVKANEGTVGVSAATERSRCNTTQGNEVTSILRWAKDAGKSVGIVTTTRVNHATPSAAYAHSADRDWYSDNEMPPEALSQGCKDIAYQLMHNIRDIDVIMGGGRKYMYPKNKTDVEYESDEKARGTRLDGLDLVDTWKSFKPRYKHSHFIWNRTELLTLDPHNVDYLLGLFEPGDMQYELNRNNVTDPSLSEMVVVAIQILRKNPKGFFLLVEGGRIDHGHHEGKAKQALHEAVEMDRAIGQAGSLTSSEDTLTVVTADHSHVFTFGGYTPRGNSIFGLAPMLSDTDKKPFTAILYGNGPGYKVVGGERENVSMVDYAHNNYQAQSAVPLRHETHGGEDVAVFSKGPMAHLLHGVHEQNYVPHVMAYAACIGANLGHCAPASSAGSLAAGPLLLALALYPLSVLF
SF-1 act – activators of human nuclear receptor SF-1 | Q13285 | AID 522 | activation, % at 10 µM | CHO-K1 Gal4-SF-1 LBD luciferase reporter; % increase over DMSO SF-1-specific signal | 65,000 compounds, 1.9% hits;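 active = activation above the mean activation of all tested compounds plus 3 SD, cut at about 50% in these data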
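Material: Transient Gal4-SF-1 LBD reporter, CHO-K1 | Input: 4,000 cells/well | Dosing: One dose, 10 µM compound, 1% DMSO | Incubation: 20 h compound treatment, 37 °C | Detection: SteadyLite luciferase luminescence | Evaluation: Percent activation relative to DMSO median and mock-transfected background | Benchmarks: DMSO-treated SF-1-transfected cells as negative, DMSO-treated mock-transfected cells lacking SF-1 as background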
Starred values were filed as active, the others as inactive. An excerpt weighted towards active compounds, which were near 2.1% of everything screened.

For CCC1CCCCN1C(=O)c1cc(-c2ccc(Cl)c(Cl)c2)on1 (stereo unspecified) the results were MT1-MMP txn act 1.6, Ec RNAP inh 5.3, RORA act 54.4*, TNAP act DEA 0.9 and SF-1 act 39.7.
CN(C)c1nc(N)nc(CSc2nc3cc(Cl)ccc3o2)n1 was read as MT1-MMP txn act 1.4, Ec RNAP inh 2.5, RORA act 16.4, TNAP act DEA 0.9 and SF-1 act 17.1.
For Cn1c(C(C#N)C2=C(Cl)C(=O)N(c3ccccc3)C2=O)nc2ccccc21 (stereo unspecified) the results were MT1-MMP txn act 1.3, Ec RNAP inh 9.5, RORA act 1.7, TNAP act DEA 0.9 and SF-1 act 8.0.
O=c1/c(=C\c2ccc3c(c2)OCO3)sc2n1CCCN=2 was read as MT1-MMP txn act 1.1, Ec RNAP inh 2.2, RORA act 54.7*, TNAP act DEA 1.1 and SF-1 act 49.0.
Screening COc1ccc(OCC(=O)Nc2cccc(-c3nc4ccccc4o3)c2)cc1 returned MT1-MMP txn act 1.4, Ec RNAP inh -10.4, RORA act 56.7*, TNAP act DEA 1 and SF-1 act 44.1.
For CCCN(CCC)CCCNC(=O)c1cc2c(=O)n(C)c3ccccc3c2n1C the results were MT1-MMP txn act 1.1, Ec RNAP inh 50.2*, RORA act 1.5, TNAP act DEA 0.9 and SF-1 act 8.4.
`CCc1ccccc1NC(=O)c1cnccn1` gave MT1-MMP txn act 1.1, Ec RNAP inh 2.4, RORA act 0.1, TNAP act DEA 0.9 and SF-1 act -4.0.
Screening CCCCN1C2CCCC1CC(NC(=O)N(C(C)C)C(C)C)C2 (stereo unspecified) returned MT1-MMP txn act 1.2.
O=C(Nc1cccc(-c2nc3cc(Cl)ccc3o2)c1)C1CCCO1 (stereo unspecified) was read as MT1-MMP txn act 1.2, Ec RNAP inh 9.1, RORA act 37.3, TNAP act DEA 0.9 and SF-1 act 80.9*.
`O=C(Nc1ccc2nn(-c3ccccc3)nc2c1)c1cccs1` gave MT1-MMP txn act 1.8, Ec RNAP inh 8.7, RORA act 11.7, TNAP act DEA 0.8 and SF-1 act 69.6*.
`COc1ccc(N2CC(O)=C(c3nc4ccccc4s3)C2=N)c(OC)c1` gave MT1-MMP txn act 1.2, Ec RNAP inh 1.9, RORA act 3.0, TNAP act DEA 1 and SF-1 act -0.4.
`CCOCCCNC(=O)NC12CC3CC(CC(C3)C1)C2` gave MT1-MMP txn act 1.3, Ec RNAP inh 3.3, RORA act -10.5, TNAP act DEA 0.9 and SF-1 act 13.4.
Screening O=C(Nc1ccccc1)OCCOc1ccccc1 returned MT1-MMP txn act 1.4, Ec RNAP inh 2.1, RORA act 23.7, TNAP act DEA 0.9 and SF-1 act 17.9.
Screening COc1ccccc1CC1(C)NC(=O)N(CC(=O)Nc2cc(C)on2)C1=O (stereo unspecified) returned MT1-MMP txn act 1.1, Ec RNAP inh 7.1, RORA act -11.3, TNAP act DEA 0.9 and SF-1 act -2.5.
CNc1sc(C(=O)c2ccc(F)cc2)c(N)c1-c1nc2ccccc2s1 was read as MT1-MMP txn act 1.6.
`COc1nc(C)ccc1-c1noc(-c2ccncc2)n1` gave MT1-MMP txn act 1.5, Ec RNAP inh 0.3, RORA act 31.1, TNAP act DEA 0.9 and SF-1 act 64.2*.
CC(C)N(Cc1nnc(-c2ccccc2Cl)o1)C(=O)c1cccc(C#N)c1 was read as MT1-MMP txn act 1.1, Ec RNAP inh -1.3, RORA act -3.8, TNAP act DEA 0.9 and SF-1 act 10.0.
Screening CC(=O)C(C)Oc1ccc2c3c(c(=O)oc2c1)CCCC3 (stereo unspecified) returned MT1-MMP txn act 1.4, Ec RNAP inh -3.3, RORA act 28.4, TNAP act DEA 0.9 and SF-1 act 5.2.
For O=C(c1cc(-c2ccc(Cl)c(Cl)c2)on1)N1CCN(c2ccccc2)CC1 the results were MT1-MMP txn act 1.1, Ec RNAP inh 1.4, RORA act -16.0, TNAP act DEA 1 and SF-1 act 10.9.
Screening CC(C)C(=O)Nc1cccc(-c2nc3ccccc3o2)c1 returned MT1-MMP txn act 1.1, Ec RNAP inh 1.3, RORA act 24.1, TNAP act DEA 1 and SF-1 act 51.6*.
Screening COc1ccc(-n2c(SCC(=O)Nc3nc(C)cs3)nnc2-c2ccoc2C)cc1 returned MT1-MMP txn act 2.2*.
`O=C(CCCNS(=O)(=O)c1cccc2nsnc12)NCc1ccc(F)cc1` gave MT1-MMP txn act 1.2, Ec RNAP inh 28.3*, RORA act -11.7, TNAP act DEA 1 and SF-1 act 14.8.
CC(C)CC1NC(=O)N(CC(=O)c2ccc3c(c2)OCCO3)C1=O (stereo unspecified) was read as MT1-MMP txn act 1.2, Ec RNAP inh 10.0, RORA act 57.4*, TNAP act DEA 0.9 and SF-1 act 83.9*.
Screening Cc1cc(C)n(CC(O)COc2ccc(OCC(O)Cn3nc(C)cc3C)cc2)n1 (stereo unspecified) returned MT1-MMP txn act 1.2.
O=C(NCC#CC(CCc1ccccc1)OCc1ccccc1)c1ccccc1 (stereo unspecified) was read as MT1-MMP txn act 1.1.
`COCCNC(=O)C1(CC(C)C)C=CCN1C(=O)OC` (stereo unspecified) gave MT1-MMP txn act 1.3.
`Cc1nn(Cc2ccc(Cl)cc2)c(C)c1N` gave MT1-MMP txn act 1.2.
Screening Cc1ccc(C(=O)CSC2=C(C#N)C(c3ccco3)C3=C(CCCC3=O)N2)cc1 (stereo unspecified) returned MT1-MMP txn act 0.7, Ec RNAP inh 4.5, RORA act 16.9, TNAP act DEA 0.8 and SF-1 act -2.5.
For COc1ccc(C(=O)Nc2ccc(-c3ccc(C)o3)cc2)cc1S(=O)(=O)N1CCOCC1 the results were MT1-MMP txn act 1.3, Ec RNAP inh 6.3, RORA act -10.3, TNAP act DEA 1 and SF-1 act 18.8.
`CCOc1ccc(NC(=O)c2ccccc2CO)cc1` gave MT1-MMP txn act 1.6, Ec RNAP inh 7.7, RORA act 51.4*, TNAP act DEA 0.9 and SF-1 act 71.2*.
`Cc1ccc(C(C)C)c(OCCNc2nc3c(c(=O)n(C)c(=O)n3C)n2C)c1` gave MT1-MMP txn act 1.3, Ec RNAP inh 10.5, RORA act -1.1, TNAP act DEA 0.9 and SF-1 act -48.9.
Screening CC1(C)NC(=O)N(CC(O)CN2CCCCC2)C1=O (stereo unspecified) returned MT1-MMP txn act 1.1, Ec RNAP inh 6.3, RORA act 8.6, TNAP act DEA 0.8 and SF-1 act 50.8*.
